Test results: ChEMBL document CHEMBL4480390, “Cink4T, a quinazolinone-based dual inhibitor of Cdk4 and tubulin polymerization, identified via ligand-based virtual screening, for efficient anticancer therapy” (Eur J Med Chem, 2019)
Activity calls are given as the source filed them. The calls are words filed in the database; no cut-off is given here.

Assays:
[1] = biological target: CDK6/cyclin D1 (Homo sapiens, UniProt Q00534); assay: Inhibition of CDK6/cyclin D1 (unknown origin) using RBER-CHKtide as substrate measured after 1 hr by ADP-glo luminescence assay; type: protein-complex assay
Chain of CDK6/cyclin D1 (P24385 whole entry): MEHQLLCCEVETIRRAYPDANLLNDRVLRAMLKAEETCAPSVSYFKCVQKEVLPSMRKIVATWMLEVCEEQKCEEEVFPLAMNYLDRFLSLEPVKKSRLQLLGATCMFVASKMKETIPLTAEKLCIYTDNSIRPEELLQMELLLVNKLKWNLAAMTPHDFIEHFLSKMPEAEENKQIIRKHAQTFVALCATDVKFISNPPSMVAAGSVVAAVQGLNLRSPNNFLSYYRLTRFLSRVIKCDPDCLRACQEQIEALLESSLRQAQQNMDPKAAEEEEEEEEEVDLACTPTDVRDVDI
Chain of CDK6/cyclin D1 (Q00534 whole entry): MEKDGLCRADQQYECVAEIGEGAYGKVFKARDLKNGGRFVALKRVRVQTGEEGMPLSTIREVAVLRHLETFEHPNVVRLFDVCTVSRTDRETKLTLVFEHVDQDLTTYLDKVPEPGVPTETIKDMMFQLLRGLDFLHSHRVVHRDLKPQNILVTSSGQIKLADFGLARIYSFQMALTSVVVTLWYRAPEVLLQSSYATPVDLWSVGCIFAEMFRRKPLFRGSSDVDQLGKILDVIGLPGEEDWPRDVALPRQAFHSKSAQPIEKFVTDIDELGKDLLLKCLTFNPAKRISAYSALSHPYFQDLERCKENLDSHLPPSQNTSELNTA
Procedure, shortened: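 ADP-Glo kinase assay with 200 ng Cdk-cyclin enzyme, ATP (125 µM in 2.5x mix) and 25 µg substrate (RBCTF or RBER-CHKtide, per Cdk). Buffer: Tris, MgCl2, BSA, DTT, MnCl2 cofactor, DMSO. Reaction 1 h at 21°C; ADP-Glo 40 min, then detection reagent 40 min. Luminescence read. IC50 by 4-parameter fit; three independent experiments.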

[2] = biological target: T1, Tubulin (Sus scrofa) (UniProt P02554+P02550); assay: Inhibition of porcine tubulin polymerization at 5 uM incubated for 1 min by fluorescence based assay; type: protein assay
T1 sequence (P02550 whole entry, looked up): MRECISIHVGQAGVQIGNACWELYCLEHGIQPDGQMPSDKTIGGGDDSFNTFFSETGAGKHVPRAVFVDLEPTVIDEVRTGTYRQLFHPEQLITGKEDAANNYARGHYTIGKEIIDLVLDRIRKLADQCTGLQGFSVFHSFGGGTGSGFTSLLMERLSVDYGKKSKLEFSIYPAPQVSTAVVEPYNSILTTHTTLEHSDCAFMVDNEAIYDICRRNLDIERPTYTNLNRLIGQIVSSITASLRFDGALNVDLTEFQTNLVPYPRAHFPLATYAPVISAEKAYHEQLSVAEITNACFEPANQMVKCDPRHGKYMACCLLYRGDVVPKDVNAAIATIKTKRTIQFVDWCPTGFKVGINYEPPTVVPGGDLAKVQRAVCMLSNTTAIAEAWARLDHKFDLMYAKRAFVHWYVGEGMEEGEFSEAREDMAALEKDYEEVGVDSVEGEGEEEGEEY
T1 sequence (P02554 whole entry, looked up): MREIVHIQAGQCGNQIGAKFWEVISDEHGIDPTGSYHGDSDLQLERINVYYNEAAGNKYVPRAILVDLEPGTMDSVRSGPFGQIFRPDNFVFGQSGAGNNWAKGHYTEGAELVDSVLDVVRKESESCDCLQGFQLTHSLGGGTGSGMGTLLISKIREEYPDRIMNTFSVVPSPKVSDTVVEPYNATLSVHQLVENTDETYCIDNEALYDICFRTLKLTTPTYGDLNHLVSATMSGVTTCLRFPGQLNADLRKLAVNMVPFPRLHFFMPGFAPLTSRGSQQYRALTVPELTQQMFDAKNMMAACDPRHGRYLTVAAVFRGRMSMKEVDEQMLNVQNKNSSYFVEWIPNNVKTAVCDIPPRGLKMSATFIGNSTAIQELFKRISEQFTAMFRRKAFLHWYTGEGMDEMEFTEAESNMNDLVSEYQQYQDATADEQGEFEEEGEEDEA
Procedure, shortened: (§1)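 Compounds added from 10x stocks in duplicate and warmed at 37°C ≤1 min. Ice-cold tubulin pre-mix then added. Fluorescent reporter read at ex 360/em 460 nm for 60 min. Paclitaxel served as enhancer control, CaCl2 as inhibitor control.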

[3] = biological target: T1, Tubulin (Sus scrofa); assay: Inhibition of porcine tubulin polymerization incubated for 1 min by fluorescence based assay; type: protein assay; procedure, shortened: as §1
[4] = test system: T47D; assay: Cell cycle arrest in human T47D cells assessed as ratio of G1 to S phase at 0.75 uM measured after 18 hrs by propidium iodide staining based flow cytometry (reference value: 2.65); type: functional
[5] = test system: T47D; assay: Cell cycle arrest in human T47D cells assessed as ratio of G1 to S phase at 1.5 uM measured after 18 hrs by propidium iodide staining based flow cytometry (reference value: 2.65); type: functional
[6] = test system: T47D; assay: Cell cycle arrest in human T47D cells assessed as accumulation at sub-G1 phase at 0.75 uM measured after 18 hrs by propidium iodide staining based flow cytometry relative to control; type: functional
[7] = test system: T47D; assay: Cell cycle arrest in human T47D cells assessed as accumulation at sub-G1 phase at 1.5 uM measured after 18 hrs by propidium iodide staining based flow cytometry relative to control; type: functional
[8] = biological target: T2, Cyclin-dependent kinase 4/cyclin D1 (Homo sapiens) (UniProt P11802+P24385); assay: Inhibition of CDK4/cyclin D1 in human T47D cells assessed as reduction in phosphorylation of pRb at Ser795 residues at 0.75 to 1.5 uM measured after 18 hrs by Western blot analysis; type: cell-based
Procedure, shortened: (§2)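 T47D cells left untreated or treated 18 h at 0.75 or 1.5 µM. Western blots probed with phospho-specific pRb antibodies (Ser780, Ser795, Ser807/811) and a total-pRb antibody; HRP-conjugated secondary for detection.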

[9] = biological target: T2, Cyclin-dependent kinase 4/cyclin D1 (Homo sapiens); assay: Inhibition of CDK4/cyclin D1 in human T47D cells assessed as reduction in phosphorylation of pRb at Ser807/11 residues at 0.75 uM measured after 18 hrs by Western blot analysis; type: cell-based; procedure, shortened: as §2
[10] = biological target: T2, Cyclin-dependent kinase 4/cyclin D1 (Homo sapiens); assay: Inhibition of CDK4/cyclin D1 in human T47D cells assessed as reduction in phosphorylation of pRb at Ser807/11 residues at 1.5 uM measured after 18 hrs by Western blot analysis; type: cell-based; procedure, shortened: as §2
[11] = test system: T47D; assay: Cell cycle arrest in human T47D cells assessed as accumulation at sub-G1 phase at 1.5 uM treated 18 hrs post serum-starvation measured after 18 hrs in presence of fresh medium containing FBS by propidium iodide staining based flow cytometry relative to control; type: functional
[12] = test system: Calu-1; assay: Cell cycle arrest in human Calu1 cells assessed as accumulation at G0/G1 phase at 0.9 uM treated 18 hrs post serum-starvation measured after 18 hrs in presence of fresh medium containing FBS by propidium iodide staining based flow cytometry (reference value: 69.2%); type: functional
[13] = test system: Calu-1; assay: Cell cycle arrest in human Calu1 cells assessed as increase in accumulation at S phase at 1.8 uM treated 18 hrs post serum-starvation measured after 18 hrs in presence of fresh medium containing FBS by propidium iodide staining based flow cytometry relative to control; type: functional
[14] = test system: MDA-MB-468; assay: Cell cycle arrest in human MDA-MB-468 cells assessed as ratio of G1 to S phase at 10.85 uM measured after 18 hrs by propidium iodide staining based flow cytometry (reference value: 2.17); type: functional
[15] = test system: MDA-MB-468; assay: Cell cycle arrest in human MDA-MB-468 cells assessed as ratio of G1 to S phase at 22 uM measured after 18 hrs by propidium iodide staining based flow cytometry (reference value: 2.17); type: functional
[16] = test system: MDA-MB-468; assay: Cell cycle arrest in human MDA-MB-468 cells assessed as accumulation at sub-G1 phase at 10.85 uM measured after 18 hrs by propidium iodide staining based flow cytometry relative to control; type: functional
[17] = test system: MDA-MB-468; assay: Cell cycle arrest in human MDA-MB-468 cells assessed as accumulation at sub-G1 phase at 22 uM measured after 18 hrs by propidium iodide staining based flow cytometry relative to control; type: functional
[18] = test system: A549; assay: Cell cycle arrest in human A549 cells assessed as ratio of G1 to S phase at 0.8 uM measured after 18 hrs by propidium iodide staining based flow cytometry (reference value: 2.7); type: functional
[19] = test system: A549; assay: Cell cycle arrest in human A549 cells assessed as ratio of G1 to S phase at 1.6 uM measured after 18 hrs by propidium iodide staining based flow cytometry (reference value: 2.7); type: functional
[20] = test system: A549; assay: Cell cycle arrest in human A549 cells assessed as accumulation at G0/G1 phase at 1.6 uM measured after 18 hrs by propidium iodide staining based flow cytometry (reference value: 58%); type: functional
[21] = test system: A549; assay: Cell cycle arrest in human A549 cells assessed as accumulation at S phase at 0.8 uM measured after 18 hrs by propidium iodide staining based flow cytometry (reference value: 21%); type: functional
[22] = test system: A549; assay: Up regulation of cyclin-B1 expression in human A549 cells at 0.8 to 1.6 uM measured after 18 hrs by Western blot analysis; type: functional, cell-based
[23] = test system: A549; assay: Cell cycle arrest in human A549 cells assessed as ratio of G1 to S phase at 0.8 uM treated 32 hrs post mimosine addition measured after 18 hrs in presence of fresh medium by propidium iodide staining based flow cytometry (reference value: 2.5); type: functional
[24] = test system: A549; assay: Cell cycle arrest in human A549 cells assessed as accumulation at G2/M phase at 0.8 uM treated 32 hrs post mimosine addition measured after 18 hrs in presence of fresh medium by propidium iodide staining based flow cytometry (reference value: 14%); type: functional
[25] = test system: A549; assay: Cell cycle arrest in human A549 cells assessed as ratio of G1 to S phase at 1.6 uM treated 32 hrs post mimosine addition measured after 18 hrs in presence of fresh medium by propidium iodide staining based flow cytometry (reference value: 2.5); type: functional
[26] = test system: A549; assay: Cell cycle arrest in human A549 cells assessed as accumulation at S phase at 1.6 uM treated 32 hrs post mimosine addition measured after 18 hrs in presence of fresh medium by propidium iodide staining based flow cytometry (reference value: 23%); type: functional
[27] = test system: Calu-1; assay: cells; conditions: Homo sapiens, Calu-1, 72 h
[28] = test system: MDA-MB-468; assay: cells; conditions: Homo sapiens, MDA-MB-468, 72 h
[29] = test system: T47D; assay: cells; conditions: Homo sapiens, 72 h

O=C(COc1ccc(-c2nc3ccccc3c(=O)[nH]2)cc1)Nc1cccc(Cl)c1
IC50 [1]: > 100 µM | inhibition [2]: Active | inhibition [3]: Dose-dependent effect | Ratio [4]: 22 | Ratio [5]: 12 | Activity [6]: 0% | Activity [7]: 20% | inhibition [8]: Active | inhibition [9]: inactive | inhibition [10]: Active | Activity [11]: 18.6% | Activity [12]: 75% | Activity [13]: -0.8% | Ratio [14]: 3.46 | Ratio [15]: 3.15 | Activity [16]: 0% | Activity [17]: 0% | Ratio [18]: 6.5 | Ratio [19]: 0.75 | Activity [20]: 12% | Activity [21]: 10% | Activity [22]: inactive | Ratio [23]: 1.07 | Activity [24]: 35% | Ratio [25]: 0.6 | Activity [26]: 18% | EC50 [27]: 0.9 µM | EC50 [28]: 10.8 µM | EC50 [29]: 0.75 µM
